Reference: ChEMBL document CHEMBL3351600, “Sulfur, selenium and tellurium pseudopeptides: synthesis and biological evaluation” (Bioorg Med Chem, 2014)
pIC50: −log10 of the molar value. Active and inactive are the calls of the source. The rule behind the calls is not given here.

Key:
Micrococcus luteus = assay: Antimicrobial activity against Micrococcus luteus assessed as inhibition at 20 ug/6 mm disk after 1 to 2 days by agar diffusion assay; type: functional
Summary of the method: (§1)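 Standard agar diffusion: 6-mm paper disks loaded with 20 µg of compound were placed on inoculated plates. Inhibition-zone diameter (mm) was read after 1 and 2 days of growth.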

A-431 [1] = assay: Cytotoxicity against human A431 cells assessed as cell viability after 24 hrs incubation by MTT assay; type: functional, cell-based; settings: A-431, 24 h
Summary of the method: (§2)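 Cell lines came from DSMZ; primary human fibroblasts served as non-cancer controls. Cells were grown in medium with 10% FCS, seeded at 50,000 cells/ml, and grown 2 days at 37 °C, 10% CO2. Serial dilutions were then added for 24 h. MTT (final 0.5 mg/ml) was added for 2 h. Formazan was pelleted, PBS-washed, dissolved in isopropanol/0.4% HCl and read at 590 nm. Two parallel experiments were run. IC50 was taken as the concentration giving 50% of untreated-control absorbance.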

Escherichia coli = assay: Antimicrobial activity against Escherichia coli tolC assessed as inhibition at 20 ug/6 mm disk after 1 to 2 days by agar diffusion assay; type: functional; summary of the method: as §1
MCF7 [2] = assay: Cytotoxicity against human MCF7 cells assessed as cell viability after 24 hrs incubation by MTT assay; type: functional, cell-based; settings: MCF7, 24 h; summary of the method: as §2
[3] = Lipophilicity, log K of the compound by HPLC analysis
MCF7 [4] = assay: Cell cycle arrest in human MCF7 cells assessed as accumulation at G0/G1 phase after 30 mins by propidium iodide staining-based flow cytometric analysis; type: functional
Summary of the method: (§3)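 MCF-7 cells (10^6) were treated with compounds for 24 h alongside a methanol vehicle control. They were fixed in cold 70% methanol at 4 °C for one day, washed in PBS and permeabilised with 0.1% saponin in PBS. They were then stained with propidium iodide plus RNase (1 mg/ml) for 30 min, and DNA-content distribution was read by FACScan flow cytometry.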

A-431 [5] = assay: Reduction in ROS in human A431 cells assessed as decrease in hydrogen peroxide level at 0.1 to 10 ng/ml after 1 hr by DCHFA assay; type: functional, cell-based
Summary of the method: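 A-431 cells were seeded at 10^5 per well and exposed to a range of compound concentrations for 1 h. They were then loaded with DCHFA probe for 30 min in the dark. Fluorescence was read immediately at ex/em 485/528 nm and expressed as arbitrary units per 10^5 cells.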

Klebsiella pneumoniae = assay: Antimicrobial activity against Klebsiella pneumoniae assessed as inhibition at 20 ug/6 mm disk after 1 to 2 days by agar diffusion assay; type: functional; summary of the method: as §1
PtK2 [6] = assay: Induction of morphological changes in Potorous tridactylus PtK2 cells assessed as loss of typical shape after 24 hrs by immunofluorescence microscopy; type: functional, cell-based
Summary of the method: (§4)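 PtK2 cells were grown on coverslips and treated at semi-confluence for 24 h. Fixation was either 3.7% paraformaldehyde followed by 0.1% Triton X-100 for 5 min, or ice-cold methanol/acetone (50:50) for 10 min. ER was stained with anti-GRP94 and tubulin with anti-α-tubulin (primary and Alexa 488 secondary antibodies, 45 min each). Actin was stained with phalloidin-Alexa 594 for 45 min and nuclei with DAPI. Imaging was by fluorescence microscopy.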

MCF7 [7] = assay: Cell cycle arrest in human MCF7 cells assessed as accumulation at G2/M phase after 30 mins by propidium iodide staining-based flow cytometric analysis; type: functional; summary of the method: as §3
Candida albicans = assay: Antimicrobial activity against Candida albicans assessed as inhibition at 20 ug/6 mm disk after 1 to 2 days by agar diffusion assay; type: functional; summary of the method: as §1
Saccharomyces cerevisiae = assay: Antimicrobial activity against Saccharomyces cerevisiae assessed as inhibition at 20 ug/6 mm disk after 1 to 2 days by agar diffusion assay; type: functional; summary of the method: as §1
[8] = Octanol-water partition coefficient, log P of the compound by HPLC analysis; type: physicochemical
Summary of the method: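 Lipophilicity was measured by reversed-phase HPLC on a Nucleosil C18 column with isocratic water/methanol (3:1) at 0.5 ml/min and UV detection at 230 and 245 nm. Dead time was set with thiourea (t0 0.728 min). Retention factor was k = (tR − t0)/t0, and log P came from a calibration against at least six reference compounds.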

Aspergillus niger = assay: Antimicrobial activity against Aspergillus niger assessed as inhibition at 20 ug/6 mm disk after 1 to 2 days by agar diffusion assay; type: functional; summary of the method: as §1
PtK2 [9] = assay: Induction of morphological changes in Potorous tridactylus PtK2 cells assessed as lysis of ER and disappearance of actin stress fiber after 24 hrs by immunofluorescence microscopy; type: functional, cell-based; summary of the method: as §4
Mycolicibacterium phlei = assay: Antimicrobial activity against Mycobacterium phlei assessed as inhibition at 20 ug/6 mm disk after 1 to 2 days by agar diffusion assay; type: functional; summary of the method: as §1
Staphylococcus aureus = assay: Antimicrobial activity against Staphylococcus aureus assessed as inhibition at 20 ug/6 mm disk after 1 to 2 days by agar diffusion assay; type: functional; summary of the method: as §1
MCF7 [10] = assay: Cell cycle arrest in human MCF7 cells assessed as accumulation at S phase […] by propidium iodide staining-based flow cytometric analysis; type: functional
[11] = Cytotoxicity against human fibroblasts assessed as cell viability after 24 hrs incubation by MTT assay; type: cell-based; settings: Fibroblast; summary of the method: as §2
Pseudomonas aeruginosa = assay: Antimicrobial activity against Pseudomonas aeruginosa assessed as inhibition at 20 ug/6 mm disk after 1 to 2 days by agar diffusion assay; type: functional; summary of the method: as §1
A-431 [12] = assay: Reduction in ROS in human A431 cells assessed as decrease in hydrogen peroxide level at 1 to 100 ng/ml after 1 hr by DCHFA assay; type: functional, cell-based
Summary of the method: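 A-431 cells (10^5 per well) were treated with a range of compound concentrations for 1 h. They were then loaded with DCHFA probe for 30 min in the dark. Fluorescence (ex 485/em 528 nm) was read immediately and expressed as arbitrary units per 10^5 cells.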

Retention_time | log K [3] | logP [8] | Structure (SMILES) | diameter of the inhibition zone (DIZ) (Micrococcus luteus) | pIC50 (A-431 [1]) | diameter of the inhibition zone (DIZ) (Escherichia coli) | pIC50 (MCF7 [2]) | diameter of the inhibition zone (DIZ) (Klebsiella pneumoniae) | diameter of the inhibition zone (DIZ) (Candida albicans) | diameter of the inhibition zone (DIZ) (Saccharomyces cerevisiae) | diameter of the inhibition zone (DIZ) (Aspergillus niger) | diameter of the inhibition zone (DIZ) (Mycolicibacterium phlei) | diameter of the inhibition zone (DIZ) (Staphylococcus aureus) | pIC50 [11] | diameter of the inhibition zone (DIZ) (Pseudomonas aeruginosa) | Activity (A-431 [12]) | also measured
1.698 min | 0.12 | 3.4 | COc1ccc(N(CC(=O)NCCCSc2ccccc2)C(=O)C#Cc2ccccc2)cc1 | 0 mm | ≤ 4.00 | 0 mm | ≤ 4.00 | 0 mm | 0 mm | 0 mm | 0 mm | 0 mm | 0 mm | ≤ 4.00 | 0 mm | inactive | 
1.407 min | -0.03 | 3.1 | COc1ccc(N(CC(=O)NCCCSc2ccccc2)C(=O)c2ccccc2)cc1 | 0 mm | ≤ 4.00 | 0 mm | ≤ 4.00 | 0 mm | 0 mm | 0 mm | 0 mm | 0 mm | 0 mm | ≤ 4.00 | 0 mm | inactive | 

Structure (SMILES) | Retention_time | log K [3] | logP [8] | diameter of the inhibition zone (DIZ) (Micrococcus luteus) | pIC50 (A-431 [1]) | diameter of the inhibition zone (DIZ) (Escherichia coli) | pIC50 (MCF7 [2]) | diameter of the inhibition zone (DIZ) (Klebsiella pneumoniae) | diameter of the inhibition zone (DIZ) (Candida albicans) | diameter of the inhibition zone (DIZ) (Saccharomyces cerevisiae) | diameter of the inhibition zone (DIZ) (Aspergillus niger) | diameter of the inhibition zone (DIZ) (Mycolicibacterium phlei) | diameter of the inhibition zone (DIZ) (Staphylococcus aureus) | pIC50 [11] | diameter of the inhibition zone (DIZ) (Pseudomonas aeruginosa) | Activity (A-431 [12]) | also measured
CC(C)(C)OC(=O)NCC(=O)OCC(=O)NCCC[Te]c1ccccc1 | 2.247 min | 0.32 | 3.83 | 7 mm | 5.00 | 12 mm | 6.52 | 15 mm | 0 mm | 0 mm | 0 mm | 14 mm | 16 mm | 4.72 | 0 mm |  | Activity (MCF7 [4]): 91.61%; Activity (A-431 [5]): Dose-dependent effect; Activity (PtK2 [6]): Active; Activity (MCF7 [7]): 3.78%; Activity (PtK2 [9]): Active; Activity (MCF7 [10]): 4.61%
